Test results: PubChem BioAssay AID588478 (ICCB-Longwood Screening Facility, Harvard Medical School, 2011)
Among all 330,000 compounds or so, about 1,100 (0.33%) were called active.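 How the source made its calls: active means mean inhibition over replicate wells above about 20% (limit read from the data); inactive means the rest.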 For the sample, actives were picked, then their nearest neighbours and some compounds at random.

These compounds were tested against Ubiquitin carboxyl-terminal hydrolase isozyme L5 (Homo sapiens) (UniProt Q9Y5K5) (assay: proteasome-bound UCH37 DUB activity blockers – biochemical, Ub-AMC cleavage, fluorescence, primary screen (AID 588478;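 further: 0% = compound-free wells with enzyme and 100% = wells lacking proteasome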)). Details: purified proteasome/UCH37, Ub-AMC cleavage fluorescence; hits give high values; concentration not given here.
Sequence of Ubiquitin carboxyl-terminal hydrolase isozyme L5 (Homo sapiens) (Q9Y5K5 whole entry, looked up): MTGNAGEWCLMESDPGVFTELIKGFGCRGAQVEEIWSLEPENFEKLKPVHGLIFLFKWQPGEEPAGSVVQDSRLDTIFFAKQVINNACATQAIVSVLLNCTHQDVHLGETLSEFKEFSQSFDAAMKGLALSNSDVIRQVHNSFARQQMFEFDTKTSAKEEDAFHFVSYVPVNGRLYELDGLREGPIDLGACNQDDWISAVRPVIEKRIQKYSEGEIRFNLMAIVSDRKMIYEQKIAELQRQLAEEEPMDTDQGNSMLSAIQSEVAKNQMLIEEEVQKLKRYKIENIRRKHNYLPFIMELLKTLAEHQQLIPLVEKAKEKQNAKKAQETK
How it was run: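 Assay system: Proteasome-bound UCH37. Buffer or medium: pH 7.4 Tris-HCl (50 mM) with ovalbumin, ATP-MgCl2, DTT. Incubation: 30 min preincubation with enzyme, 25 min cleavage at room temperature. Measured by: fluorescence, ex 355 nm, em 460 nm. Read-out basis: percent inhibition. Control set: wells without proteasome as full block, compound-free enzyme plus substrate as uninhibited.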

inhibition, inactive:
COc1ccccc1Oc1ccc(N/C=C2/CCCC2=O)cc1 3.61%
CCNC(=S)N=C(N)Nc1nc(C)c2cc(C)ccc2n1 6.4%
CCC1SC(C)CC(=NNC(N)=O)C1C (stereo not drawn) 1.74%
COc1ccc(C=NNC(=O)CSc2ccccn2)cc1OC 5.41%
CC1(C)CC(=O)CC(=NNC(=O)c2ccc(-c3ccccc3)cc2)C1 3.09%
CC(=O)NC(=S)Nc1ccc(NC(=S)NC(=O)c2ccc([N+](=O)[O-])cc2)cc1 5.88%
Cc1ccc(NC(=O)ON=Cc2ccc(F)cc2)cc1 5.21%
COc1ccc(C(=O)OCC(=O)Nc2ccc3[nH]c(=O)[nH]c3c2)c(OC)c1OC 0.187%
COc1ccc(C(C)=NNc2ccc(C(=O)O)cc2)cc1OC 12.1%
COc1cc(NS(=O)(=O)c2ccc(NC(=O)c3ccc([N+](=O)[O-])cc3)cc2)ncn1 4.65%
CON=CCc1oc(=O)c(NC(=O)c2ccccc2)cc1C(=O)OC 1.47%
Cc1onc(C(=O)NN)c1C(=O)N1CCN(C(c2ccccc2)c2ccccc2)CC1 1.47%
COC(=O)c1ccc(C=NOCC(=O)NC2CCCCCCC2)cc1 0.759%
Cc1cc(C)nc(SCC(=O)N(C)C)n1 4.9%
CC(CC(=O)Nc1cc(C)ccn1)=NNC(=O)c1cccc(C)c1O -6.85%
CCOc1cc(C=NO)ccc1OS(=O)(=O)c1ccc(C)cc1 -0.715%
COC(=O)NN=C(C)c1cccs1 2.45%
Cc1cc(C)c(COc2ccc(C=Nn3c(C)n[nH]c3=S)cc2)c(C)c1 2.64%
CCCCCCC(=O)NN=CCc1ccccc1 0.89%
CCOC(=O)c1cc(C(C)=NOC(=O)c2ccc(C(C)(C)C)cc2)on1 4.76%
C=C1CC(C(=O)NN=Cc2ccccc2)C1 1.24%
CCCOc1ccc(/C(O)=C2/C(=O)C(=O)N(CCN(C)C)C2c2ccc(OC)c(OC)c2)cc1 (stereo not drawn) 9.6%
C#CCOCCOCCOCCNc1nc(N2CCN(C(=O)[C@H](C(C)C)n3cc(CCO)nn3)CC2)nc(N2CCN(C(=O)[C@H](C(C)C)n3cc(CCO)nn3)CC2)n1 0.233%
CCCC=NNc1nnc(Cc2ccc(OC)c(OC)c2)c(=O)[nH]1 2.12%
O=C(NN=C/C(Br)=C/c1ccccc1)NC1CCCCC1 4.04%
Cc1nc(NC(=O)C2CCCCC2)sc1C 1.92%
CCOC(=O)c1ccccc1OC(=O)Oc1ccccc1C(=O)OCC 2.7%
O=C(Cc1ccccc1)NNC(=O)C1CCN(c2ncccn2)CC1 -5.78%
Cc1oc(N=Cc2cccc([N+](=O)[O-])c2)c(C#N)c1C 4.11%
N#Cc1c2c(c(-c3ccccc3)[nH]c1=O)CCCC2 -49.7%
Cc1ccc(C=NN2CCN(Cc3ccccc3)CC2)o1 1.82%
Cc1cc([N+](=O)[O-])cc(C=Nn2c(C)nc3ccccc3c2=O)c1O 12.9%
O=C(O)c1ccc2c(c1)C(=O)N(NC(=O)c1ccc(O)cc1)C2=O 7.31%
CC(CC(C)(C)c1ccccc1)=NNS(=O)(=O)c1ccccc1 3.32%
COc1ccccc1N1CCN(N=C/C=C\c2ccccc2[N+](=O)[O-])CC1 7.46%
Cc1ccccc1OCC(=O)NN=C1CCOc2c(C)cccc21 -0.822%
COc1ccc(C(C)=NNC(=O)c2ccc(N(C)C)cc2)cc1 3.67%
CCC(=NNC(=O)Nc1nonc1N)c1ccc(OC)c(OC)c1 2.18%
O=C(N[C@@H](Cc1ccccc1)C(=O)OCc1ccccc1)c1nc[nH]c1C(=O)NC1CCNCC1 -1.66%
CC(=NNC(=O)c1cccc(NN=C(C)c2ccco2)c1)c1ccco1 1.7%
CCN(CC)C(=O)N(CC)Cc1ccccc1 -0.131%
Cc1nn(-c2ccccc2)c(C)c1C=NNC(=O)c1cccs1 2.82%
CCOc1cc(C=NNC(=O)C(N)=O)cc(Br)c1O 13.3%
O=C(CCCCO)CCCCCCCCC1NC(CO)C(O)C1O[C@@H]1OC(CO)C(O)C(O)C1O (stereo partly drawn) 1.76%
CN(C)/C=C(\C#N)C(=O)NN=Cc1ccccc1 6.55%
Cc1cccc(C=NNC(=O)Cn2nccc2C)n1 -0.386%
Cc1ccc2nc(C(Cl)(Cl)Cl)nc(NN=Cc3ccc([N+](=O)[O-])cc3)c2c1 -0.00251%
CCN1C(=O)CSC1=NS(=O)(=O)c1ccc(Cl)cc1 -0.232%
CC(Oc1cccc(Cl)c1)c1ccnc2nc(N=CN(C)C)nn12 (stereo not drawn) -41%
C[C@H](NC(=O)c1ccccc1Cl)C(=O)OCC(=O)N1CCN(c2ccccc2)CC1 0.507%
O=[N+]([O-])c1cc(S(=O)(=O)N2CCCC2)ccc1NN=Cc1cccnc1 3.11%
COc1cc(C=NNS(=O)(=O)c2ccc(C)cc2)ccc1OCc1ccc(C(=O)O)cc1 3.97%
COc1ccc(C=NNC(=O)CSCC(=O)Nc2ccccc2)cc1 2.55%
Cc1nn(Cc2ccc(Cl)cc2Cl)c(Cl)c1C=NNC(=O)CNc1cccc(C(F)(F)F)c1 5.09%
Clc1ccc(-c2csc(NN=Cc3cccnc3)n2)cc1 7.34%
N#CCC(=O)NN=Cc1cn(Cc2cccc3ccccc23)c2ccccc12 1.26%
Cc1cc(N2C(=O)C(=O)/C(=C(/O)c3ccc(Cl)cc3)C2c2cccc(Br)c2)no1 (stereo not drawn) 6.56%
O=c1c(=Cc2ccco2)sc2nc(-c3ccccc3Br)nn12 4.51%
N#C/C(=C\c1ccc(N2CCOCC2)o1)C(=O)N1CCOCC1 15.4%
CCOc1ccc(C=NNC(=O)c2nnn(-c3nonc3N)c2COc2ccc(F)cc2)cc1 -139%
Nc1nnnn1CC(=O)NN=Cc1cc([N+](=O)[O-])ccc1Cl 4.32%
Cc1[nH]c2ccccc2c1/C=C(/C#N)C(=O)NC(C)C 11.3%
COc1ccc(C(=O)NCC(=O)NN=Cc2cn[nH]c2-c2ccccc2)cc1 1.68%
Cc1cc(C=NO)c(C)n1-c1ccccc1 -2.23%
O=C1c2ccccc2-c2ncnc3c(N4CCOCC4)cc(N4CCOCC4)c1c23 17.7%
Cc1cc(=O)oc2c3c(ccc12)OCC3=NN -22.9%
O=[N+]([O-])c1ccc2c(c1)Nc1nc3ccccc3nc1N2 0.978%
O=C1C(Cl)=C(N2CCOCC2)C(=O)N1c1ccccc1 3.48%
C=CCN1C=C2C(=O)C(C)(OC(=O)CCc3ccccc3)C(=O)C=C2C=C1c1ccc(C#N)cc1 (stereo not drawn) -31%
CCCn1c(C2CCCN2c2nc(-c3ccc(C)cc3)cs2)nc2cc(Cl)c(N3CCCCC3)cc21 (stereo not drawn) 3.86%
COc1ccc(CC(=O)Nc2cccc(C(C)=NNC(=O)c3cccc([N+](=O)[O-])c3)c2)cc1 2.24%
Cc1cc(C)n(C(=O)C(C#N)=NNc2cc(Cl)cc(Cl)c2)n1 7.62%
Cc1ccc(C=NNC(=O)CSc2nc3ccccc3c(=O)n2-c2ccccc2)s1 4.54%
Cc1cc(=O)n2nc(N3CCCC(C(=O)NCCC4=CCCCC4)C3)sc2n1 (stereo not drawn) 4.22%
COC(=O)c1nn(-c2ccccc2)c(Sc2ccc(Cl)cc2)c1C=NO -1.82%

inhibition, active:
COC(=O)[C@H](C)[C@H]1C[C@]1(C)[C@H](NC(=O)OCc1ccccc1)c1ccccc1 31%
CC(C)NC(=O)/C(C#N)=C\c1ccc(N(C)C)c(Br)c1 35.8%
C#CCOCCOCCOCCNc1nc(N2CCN(C(=O)[C@H](C(C)C)n3cc(CCO)nn3)CC2)nc(N2CCN(C(=O)[C@H]([C@@H](C)CC)n3cc(CCCN=C(N)N)nn3)CC2)n1 34.8%
CC(C)CC[n+]1ccn(C2=C([O-])c3ccccc3C(=O)/C2=N\S(=O)(=O)c2ccccc2)c1 32.4%
Cc1cc(/C=C2/C(=N)N3C(=NC2=O)SN=C3S(C)(=O)=O)c(C)n1-c1ccccc1 33.8%
Cc1ccc(S(=O)(=O)N=C2C=C(Sc3ncn[nH]3)C(=O)c3ccccc32)cc1 63.7%
Cc1cc(C)c[n+](-c2[nH]c(=O)sc2C=NNC([S-])=Nc2ccccc2)c1 23%
Cn1ccc(=Nc2ccc(NC(=O)c3ccc(N=c4ccn(C)c5ccc([N+](=O)[O-])cc45)cc3)cc2)cc1 27.5%
CCC(=O)/C=C1\Sc2ccccc2N1CC 23.7%
COc1cc(NC(=O)COC(=O)c2ccc([N+](=O)[O-])s2)cc(OC)c1OC 70.6%
COC1=C(N2CCOCC2)C(=O)c2ccccc2C1=O 33.9%
COCCN1C=C2C(=O)C(C)(OC(=O)C3CCCC3)C(=O)C=C2C=C1c1ccsc1 (stereo not drawn) 46.2%
CN=C1C=C/C(=N/N=c2\ccn(O)cc2C)C=C1C 23.6%
Cc1nnc(SCC(=O)N(C(C)C)C(C)C)nc1C 32.8%
CCOC(=O)N1CCN(C(=O)CNC(=O)Cc2ccc(Cl)cc2)CC1 33.3%
Oc1ccc(C=NNC(=S)Nc2cccnc2)c(O)c1O 22.7%
O=C(/C=C/c1ccccc1)c1ccoc1 35.8%
CCCCCCCCn1c2c(c(=N)c3c1CCC3)CCCC2 25.7%
